# ChEMBL document CHEMBL4024746, “Nonpyrogenic Molecular Adjuvants Based on norAbu-Muramyldipeptide and norAbu-Glucosaminyl Muramyldipeptide: Synthesis, Molecular Mechanisms of Action, and Biological Activities in Vitro and in Vivo” (J Med Chem, 2017)
# Active and inactive are the calls of the source. No cut-off for these calls is given here.
# How the values were obtained:
# Oryctolagus cuniculus [1] = test: Toxicity in Chinchilla rabbit assessed as skin irritation at 100 nmol/kg, iv using micellar formulation measured up to 2 months post dose; format: organism-based; conditions: in vivo
# [2] = biological target: Nucleotide-binding oligomerization domain-containing protein 2 (Homo sapiens) (UniProt Q9HC29); test: Agonist activity at human NOD2 receptor expressed in mouse Raw-Blue reporter cells at 10 uM after 48 hrs by SEAP reporter gene assay; format: cell-based
# Outline: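 RAW 264.7-derived RAW-Blue cells carrying an NF-κB/AP-1-inducible SEAP reporter, exposed to compounds at 10 μM for 48 h. Colorimetric SEAP read-out at 650 nm. MDP serves as positive control. ANOVA with Dunnett's test versus untreated cells and versus MDP.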
# Oryctolagus cuniculus [3] = test: Toxicity in New Zealand albino rabbit assessed as weight loss at 100 nmol/kg, sc using liposomal formulation measured up to 2 months post dose; format: organism-based; conditions: in vivo
# Oryctolagus cuniculus [4] = test: Pyrogenic activity in New Zealand albino rabbit assessed as change in maximum body temperature at 100 nmol/kg, sc using liposomal formulation measured at 30 mins time intervals for 9 to 24 hrs (reference value: 0.2 degC); format: toxicity, organism-based; conditions: in vivo
# Outline: (§1)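 Standard rabbit pyrogenicity test, three animals per group, iv or modified sc application of free (micellar) or liposomal formulations. Maximum temperature rise (+ΔTmax) summed per group; sum below 1.1 °C classed as nonpyrogenic. Temperature followed a further 24 h for delayed pyrogenicity.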
# Oryctolagus cuniculus [5] = test: Toxicity in New Zealand albino rabbit assessed as necrosis at site of application at 100 nmol/kg, sc using liposomal formulation measured up to 2 months post dose; format: organism-based; conditions: in vivo
# Oryctolagus cuniculus [6] = test: Toxicity in Chinchilla rabbit assessed as weight loss at 100 nmol/kg, iv using micellar formulation measured up to 2 months post dose; format: organism-based; conditions: in vivo
# [7] = biological target: Nucleotide-binding oligomerization domain-containing protein 2 (Homo sapiens) (UniProt Q9HC29); test: Agonist activity at human NOD2 receptor expressed in mouse Raw-Blue reporter cells at 10 uM after 48 hrs in presence of gefitinib by SEAP reporter gene assay; format: cell-based
# Oryctolagus cuniculus [8] = test: Toxicity in New Zealand albino rabbit assessed as skin irritation at 100 nmol/kg, sc using liposomal formulation measured up to 2 months post dose; format: organism-based; conditions: in vivo
# Oryctolagus cuniculus [9] = test: Toxicity in Chinchilla rabbit assessed as behavioral changes at 100 nmol/kg, iv using micellar formulation measured up to 2 months post dose; format: organism-based; conditions: in vivo
# Mus musculus = test: Immuno-stimulatory activity in ICR mouse assessed as induction of GM-progenitor cell proliferation in serum at […], sc using liposomal formulation measured after 6 hrs; format: functional, organism-based
# Outline: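 Female ICR mice, 3 months old, four per group, given liposomal preparations sc at 100 nmol per dose in 200 μL. Serum collected 6 h later and added to cultured granulocyte–monocyte progenitors. GM-CFU colonies counted, with serum-free cells as baseline. Dunnett's test is used versus the infusion-solution control.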
# [10] = biological target: NACHT, LRR and PYD domains-containing protein 3 (Homo sapiens, UniProt Q96P20); test: Agonist activity at NLRP3 in human […] cells assessed as induction of LPS-induced IL-1beta secretion by HEK-Blue reporter cell based assay
# Outline: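 THP1-Null cells stimulated with compounds; mature IL-1β released is detected with HEK-Blue IL-1β cells through SEAP reporter activity in the supernatant, read colorimetrically with QUANTI-Blue. ATP serves as positive standard. Untreated HEK-Blue IL-1β cells serve as negative control; comparison by ANOVA with Dunnett's test.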
# Oryctolagus cuniculus [11] = test: Toxicity in New Zealand albino rabbit assessed as behavioral changes at 100 nmol/kg, sc using liposomal formulation measured up to 2 months post dose; format: organism-based; conditions: in vivo
# Oryctolagus cuniculus [12] = test: Toxicity in Chinchilla rabbit assessed as necrosis at site of application at 100 nmol/kg, iv using micellar formulation measured up to 2 months post dose; format: organism-based; conditions: in vivo
# [13] = biological target: Nucleotide-binding oligomerization domain-containing protein 2 (Homo sapiens) (UniProt Q9HC29); test: Agonist activity at human NOD2 receptor expressed in mouse Raw-Blue reporter cells at 10 uM after 24 hrs in presence of GSK717 by SEAP reporter gene assay
# Oryctolagus cuniculus [14] = test: Pyrogenic activity in Chinchilla rabbit assessed as change in maximum body temperature at 100 nmol/kg, iv using micellar foemulation measured at 30 mins time intervals; format: toxicity, organism-based; conditions: in vivo, 0.5 h; outline: as §1
# [15] = biological target: T1, Nucleotide-binding oligomerization domain-containing protein 1 (Homo sapiens) (UniProt Q9Y239); test: Agonist activity at human NOD1 receptor expressed in HEK-Blue reporter cells at 10 uM after 48 hrs by SEAP reporter gene assay; format: cell-based
# T1 sequence (whole entry): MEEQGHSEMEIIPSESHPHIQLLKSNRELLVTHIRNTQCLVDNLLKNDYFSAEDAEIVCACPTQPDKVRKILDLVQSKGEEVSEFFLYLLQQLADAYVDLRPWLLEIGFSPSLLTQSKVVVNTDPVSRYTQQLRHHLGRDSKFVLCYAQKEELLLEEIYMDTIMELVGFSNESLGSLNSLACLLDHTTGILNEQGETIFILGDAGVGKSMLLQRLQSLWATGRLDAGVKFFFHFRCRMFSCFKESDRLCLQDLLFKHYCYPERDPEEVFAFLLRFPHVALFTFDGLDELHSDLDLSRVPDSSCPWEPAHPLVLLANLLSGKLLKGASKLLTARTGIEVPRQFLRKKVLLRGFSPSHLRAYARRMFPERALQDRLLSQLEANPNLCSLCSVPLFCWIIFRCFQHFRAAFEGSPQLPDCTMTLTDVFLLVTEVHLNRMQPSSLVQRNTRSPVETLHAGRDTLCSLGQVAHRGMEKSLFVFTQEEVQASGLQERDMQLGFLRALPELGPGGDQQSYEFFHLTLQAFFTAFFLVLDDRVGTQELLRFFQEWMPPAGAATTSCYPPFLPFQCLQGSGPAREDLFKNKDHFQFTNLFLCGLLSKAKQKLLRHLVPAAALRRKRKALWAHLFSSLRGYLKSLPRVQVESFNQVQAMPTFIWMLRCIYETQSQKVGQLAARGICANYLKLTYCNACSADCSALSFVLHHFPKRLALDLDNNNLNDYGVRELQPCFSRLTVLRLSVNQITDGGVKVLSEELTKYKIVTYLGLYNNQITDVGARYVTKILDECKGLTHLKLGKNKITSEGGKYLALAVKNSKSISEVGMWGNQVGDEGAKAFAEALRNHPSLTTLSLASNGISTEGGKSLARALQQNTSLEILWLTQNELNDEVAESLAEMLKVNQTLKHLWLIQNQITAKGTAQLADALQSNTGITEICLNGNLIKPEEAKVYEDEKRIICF
# Outline: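 HEK293 cells cotransfected with human NOD1 and an NF-κB/AP-1-inducible SEAP reporter, exposed to compounds at 10 μM for 48 h. SEAP is read at 650 nm with QUANTI-Blue. Diaminopimelic acid derivatives serve as NOD1 positive controls. Dunnett's test is used versus untreated cells.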
# Chain of NACHT, LRR and PYD domains-containing protein 3 (Q96P20 whole entry, the tested form may be a part): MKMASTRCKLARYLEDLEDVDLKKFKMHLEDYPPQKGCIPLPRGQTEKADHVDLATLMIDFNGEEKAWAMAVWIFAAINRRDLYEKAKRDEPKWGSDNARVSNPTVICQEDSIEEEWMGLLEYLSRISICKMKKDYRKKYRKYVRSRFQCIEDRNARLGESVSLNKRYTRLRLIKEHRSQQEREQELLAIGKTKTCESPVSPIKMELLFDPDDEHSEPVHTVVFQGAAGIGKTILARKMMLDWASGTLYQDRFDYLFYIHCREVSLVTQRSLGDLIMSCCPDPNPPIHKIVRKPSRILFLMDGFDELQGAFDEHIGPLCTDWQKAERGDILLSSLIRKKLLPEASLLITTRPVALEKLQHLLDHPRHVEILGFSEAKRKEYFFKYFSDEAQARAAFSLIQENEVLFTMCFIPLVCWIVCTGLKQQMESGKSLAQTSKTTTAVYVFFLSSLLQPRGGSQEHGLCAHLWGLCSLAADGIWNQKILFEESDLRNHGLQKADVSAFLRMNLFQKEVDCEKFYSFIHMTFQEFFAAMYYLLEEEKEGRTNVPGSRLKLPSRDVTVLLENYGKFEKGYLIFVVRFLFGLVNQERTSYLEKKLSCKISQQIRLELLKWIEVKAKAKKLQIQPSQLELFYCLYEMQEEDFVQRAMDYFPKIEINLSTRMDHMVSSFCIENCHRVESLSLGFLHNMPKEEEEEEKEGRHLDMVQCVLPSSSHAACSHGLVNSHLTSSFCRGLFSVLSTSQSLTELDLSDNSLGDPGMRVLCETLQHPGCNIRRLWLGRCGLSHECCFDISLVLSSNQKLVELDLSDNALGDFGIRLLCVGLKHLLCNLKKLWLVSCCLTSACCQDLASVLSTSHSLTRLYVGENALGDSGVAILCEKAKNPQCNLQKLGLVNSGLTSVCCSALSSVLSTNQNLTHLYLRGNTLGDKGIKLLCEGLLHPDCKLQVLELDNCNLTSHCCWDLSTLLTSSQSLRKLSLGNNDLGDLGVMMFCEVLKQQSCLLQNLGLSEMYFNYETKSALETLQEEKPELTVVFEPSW
# Chain of Nucleotide-binding oligomerization domain-containing protein 2 (Homo sapiens) (Q9HC29 whole entry, the tested form may be a part): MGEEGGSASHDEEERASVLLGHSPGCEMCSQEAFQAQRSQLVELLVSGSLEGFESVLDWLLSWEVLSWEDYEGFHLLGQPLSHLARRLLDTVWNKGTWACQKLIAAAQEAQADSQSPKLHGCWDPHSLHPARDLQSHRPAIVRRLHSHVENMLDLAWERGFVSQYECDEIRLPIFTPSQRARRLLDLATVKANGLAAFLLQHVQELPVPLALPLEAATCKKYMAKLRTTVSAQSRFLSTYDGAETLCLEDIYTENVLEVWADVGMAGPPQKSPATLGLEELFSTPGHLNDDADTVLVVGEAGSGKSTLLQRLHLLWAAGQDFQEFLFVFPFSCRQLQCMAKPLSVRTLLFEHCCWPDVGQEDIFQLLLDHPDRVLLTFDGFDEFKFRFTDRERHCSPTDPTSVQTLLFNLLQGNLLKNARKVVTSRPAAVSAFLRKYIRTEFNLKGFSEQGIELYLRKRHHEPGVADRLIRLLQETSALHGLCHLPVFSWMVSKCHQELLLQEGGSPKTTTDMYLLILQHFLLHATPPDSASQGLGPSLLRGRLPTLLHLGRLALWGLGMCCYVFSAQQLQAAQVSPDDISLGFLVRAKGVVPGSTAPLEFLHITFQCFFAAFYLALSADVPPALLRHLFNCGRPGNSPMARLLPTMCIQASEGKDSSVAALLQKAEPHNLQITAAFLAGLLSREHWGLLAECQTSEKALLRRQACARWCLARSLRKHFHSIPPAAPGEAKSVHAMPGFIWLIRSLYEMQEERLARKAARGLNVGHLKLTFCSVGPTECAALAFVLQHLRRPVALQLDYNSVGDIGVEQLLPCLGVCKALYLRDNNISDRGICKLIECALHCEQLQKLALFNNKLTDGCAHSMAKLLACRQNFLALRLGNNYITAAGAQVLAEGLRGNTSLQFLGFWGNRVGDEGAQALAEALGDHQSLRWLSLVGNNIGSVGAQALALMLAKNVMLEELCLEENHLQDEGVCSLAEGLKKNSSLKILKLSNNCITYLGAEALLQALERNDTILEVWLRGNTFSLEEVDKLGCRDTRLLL
Activity [2],Activity [7],Activity [10],Activity [13],Activity [15],Structure (SMILES),Activity (Oryctolagus cuniculus [1]),Activity (Oryctolagus cuniculus [3]),deltaT (Oryctolagus cuniculus [4]) [°C],Activity (Oryctolagus cuniculus [5]),Activity (Oryctolagus cuniculus [6]),Activity (Oryctolagus cuniculus [8]),Activity (Oryctolagus cuniculus [9]),Activity (Mus musculus),Activity (Oryctolagus cuniculus [11]),Activity (Oryctolagus cuniculus [12]),deltaT (Oryctolagus cuniculus [14]) [°C]
Active,inactive,Active,inactive,inactive,CCCCCCCCCCCCCCCCCC(=O)N[C@H]1[C@H](O[C@H]2[C@H](OCC(=O)N[C@@H](CC)C(=O)N[C@H](CCC(=O)O)C(N)=O)[C@@H](NC(C)=O)C(O)O[C@@H]2CO)O[C@H](CO)[C@@H](O)[C@@H]1O (some centres not stated),Non-Toxic,Non-Toxic,0.4,Non-Toxic,Non-Toxic,Non-Toxic,Non-Toxic,Active,Non-Toxic,Non-Toxic,0.5
Active,inactive,–,inactive,–,CCCCCCCCCCCCCCCCCC(=O)OC[C@H]1OC(O)[C@H](NC(C)=O)[C@@H](O[C@H](C)C(=O)N[C@@H](C)C(=O)N[C@H](CCC(=O)O)C(N)=O)[C@@H]1O (some centres not stated),–,–,–,–,–,–,–,–,–,–,–
Active,inactive,Active,inactive,inactive,CCCCCCCCCCCCCCCCCC(=O)OC[C@H]1OC(O)[C@H](NC(C)=O)[C@@H](OCC(=O)N[C@@H](CC)C(=O)N[C@H](CCC(=O)O)C(N)=O)[C@@H]1O (some centres not stated),Non-Toxic,Non-Toxic,0.6,Non-Toxic,Non-Toxic,Non-Toxic,Non-Toxic,Active,Non-Toxic,Non-Toxic,0.6
Active,inactive,Active,inactive,inactive,CCCCCCCCCCCCCCCCCC(=O)NCCCC[C@H](NC(=O)CC[C@@H](NC(=O)[C@H](CC)NC(=O)CO[C@H]1[C@H](O)[C@@H](CO)OC(O)[C@@H]1NC(C)=O)C(N)=O)C(=O)O (some centres not stated),Non-Toxic,Non-Toxic,0.5,Non-Toxic,Non-Toxic,Non-Toxic,Non-Toxic,Active,Non-Toxic,Non-Toxic,0.4
Active,inactive,Active,inactive,inactive,CCCCCCCCCCCCCCC(CCCCCCCCCCCCCC)C(=O)NCCCC[C@H](NC(=O)CC[C@@H](NC(=O)[C@H](CC)NC(=O)CO[C@H]1[C@H](O[C@@H]2O[C@H](CO)[C@@H](O)[C@H](O)[C@H]2NC(C)=O)[C@@H](CO)OC(O)[C@@H]1NC(C)=O)C(N)=O)C(=O)O (some centres not stated),Non-Toxic,Non-Toxic,0.5,Non-Toxic,Non-Toxic,Non-Toxic,Non-Toxic,Active,Non-Toxic,Non-Toxic,0.4
Active,inactive,Active,inactive,inactive,CCCCCCCCCCCCCCCCCC(=O)NCCCC[C@H](NC(=O)CC[C@@H](NC(=O)[C@H](CC)NC(=O)CO[C@H]1[C@H](O[C@@H]2O[C@H](CO)[C@@H](O)[C@H](O)[C@H]2NC(C)=O)[C@@H](CO)OC(O)[C@@H]1NC(C)=O)C(N)=O)C(=O)O (some centres not stated),Non-Toxic,Non-Toxic,0.4,Non-Toxic,Non-Toxic,Non-Toxic,Non-Toxic,Active,Non-Toxic,Non-Toxic,0.5

# The remaining lines, values behind:
Structure (SMILES),Activity [2],Activity [7],Activity [10],Activity [13],Activity [15],Activity (Oryctolagus cuniculus [1]),Activity (Oryctolagus cuniculus [3]),deltaT (Oryctolagus cuniculus [4]) [°C],Activity (Oryctolagus cuniculus [5]),Activity (Oryctolagus cuniculus [6]),Activity (Oryctolagus cuniculus [8]),Activity (Oryctolagus cuniculus [9]),Activity (Mus musculus),Activity (Oryctolagus cuniculus [11]),Activity (Oryctolagus cuniculus [12]),deltaT (Oryctolagus cuniculus [14]) [°C]
C[C@H](NC(=O)[C@@H](C)O[C@H]1[C@H](O)[C@@H](CO)OC(O)[C@@H]1NC(=O)CO)C(=O)N[C@H](CCC(=O)O)C(N)=O (some centres not stated),Active,–,–,–,–,–,–,–,–,–,–,–,–,–,–,–
C[C@H](N)C(=O)N[C@H](CCC(=O)NC12CC3CC(CC(C3)C1)C2)C(N)=O,inactive,–,–,–,–,–,–,–,–,–,–,–,–,–,–,–
CCCCCCCCCCCCCCC(CCCCCCCCCCCCCC)C(=O)OC[C@H]1OC(O)[C@H](NC(C)=O)[C@@H](OCC(=O)N[C@@H](CC)C(=O)N[C@H](CCC(=O)O)C(N)=O)[C@@H]1O (some centres not stated),Active,inactive,Active,inactive,inactive,Non-Toxic,Non-Toxic,0.5,Non-Toxic,Non-Toxic,Non-Toxic,Non-Toxic,Active,Non-Toxic,Non-Toxic,0.6
Nc1ncnc2c1ncn2[C@@H]1O[C@H](COP(=O)(O)OP(=O)(O)OP(=O)(O)O)[C@@H](O)[C@H]1O [ADENOSINE TRIPHOSPHATE],–,–,Active,–,–,–,–,–,–,–,–,–,–,–,–,–
